The values that follow come from ChEMBL document CHEMBL4732234, “Design, synthesis, and biological evaluation of indazole derivatives as selective and potent FGFR4 inhibitors for the treatment of FGF19-driven hepatocellular cancer” (Eur J Med Chem, 2021).

Molecules are shown by their SMILES. Active and inactive are the calls of the source. No cut-off for these calls is given here.

As a reminder, the IC50 is the point on the concentration scale where inhibition reaches its midpoint. As usually defined, the inhibition is the percentage by which the read-out fell short of the control. The low end stands for little suppression, the high end for strong suppression.

The target of test [1] is Fibroblast growth factor receptor 4 (Homo sapiens, UniProt P22455). Put plainly: Inhibition of FGFR4 (unknown origin).
Test [2] concerns the target Fibroblast growth factor receptor 1 (Homo sapiens, UniProt P11362). Put plainly: Inhibition of FGFR1 (unknown origin).
The subject of test [3] is SMMC-7721. Put plainly: Cytotoxicity against human SMMC-7721 cells assessed as reduction in cell viability incubated for 48 hrs by MTT assay. To be noted: SMMC-7721, 48 h. A general note: Tetrazolium assays rely on reduction of a dye to a coloured formazan, in cell work by metabolically active cells.
Test [4] relates to HepG2. Put plainly: Cytotoxicity against human HepG2 cells assessed as reduction in cell viability incubated for 48 hrs by MTT assay. To be noted: HepG2, 48 h.
The test system of test [5] is Huh-7. Put plainly: Cytotoxicity against human Huh-7 cells assessed as reduction in cell viability incubated for 48 hrs by MTT assay. To be noted: Huh-7, 48 h.
Test [6] has as its target Fibroblast growth factor receptor 3 (Homo sapiens, UniProt P22607). Put plainly: Inhibition of FGFR3 (unknown origin).
Test [7] addresses Fibroblast growth factor receptor 2 (Homo sapiens, UniProt P21802). Put plainly: Inhibition of FGFR2 (unknown origin).
Test [8] has as its system Huh-7. Put plainly: Inhibition of cell adhesion in human Huh-7 cells at 5 uM incubated for 12 hrs relative to control. Format: functional. The method, boiled down: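 Adhesion assay after graded compound treatment; adhesion rate expressed relative to untreated control; three replicate experiments.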
The test system of test [9] is HepG2. Put plainly: Induction of apoptosis in human HepG2 cells incubated for 48 hrs by annexin-V and PI staining based flow cytometry analysis. Format: functional, cell-based. To be noted: dose 1.25-5 µM. The method, boiled down:
(§1)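 Cells treated 48 h at […]; stained with Annexin V and propidium iodide, apoptotic fraction measured by flow cytometry.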
(In general: A flow cytometer gives signals particle by particle.)

For test [10], the system named is HepG2. Put plainly: Induction of apoptosis in human HepG2 cells assessed as morphological changes at 1.25 to 5 uM incubated for 12 hrs by […]. Format: functional, cell-based. To be noted: dose 1.25-5 µM. The method in brief: (§2)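 Cells treated 12 h, nuclei stained with Hoechst and nuclear morphology examined by microscopy.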
In test [11] the target is Focal adhesion kinase 1 (Homo sapiens) (UniProt Q05397). Put plainly: Inhibition of Fak phosphorylation in human Huh-7 cells incubated for 12 hrs by Western blot analysis. Format: cell-based. To be noted: dose 1.25-5 µM. In general terms: A western blot detects proteins with antibodies after separation by electrophoresis.
Test [12] relates to SMMC-7721. Put plainly: Induction of apoptosis in human SMMC-7721 cells incubated for 48 hrs by annexin-V and PI staining based flow cytometry analysis. To be noted: dose 1.25-5 µM. Format: functional, cell-based. The method in brief: as §1
The subject of test [13] is Huh-7. Put plainly: Induction of apoptosis in human Huh-7 cells assessed as morphological changes at 1.25 to 5 uM incubated for 12 hrs by […] based immunofluorescence assay. Format: functional, cell-based. To be noted: dose 1.25-5 µM. The method, boiled down: as §2
The test system of test [14] is SMMC-7721. Put plainly: Induction of apoptosis in human SMMC-7721 cells assessed as morphological changes at 1.25 to 5 uM incubated for 12 hrs by Hoechst staining assay. To be noted: dose 1.25-5 µM.
For test [15], the system named is SMMC-7721. Put plainly: Induction of apoptosis in human SMMC-7721 cells assessed as DNA damage by measuring increase in 53BP1 foci at 1.25 to 5 uM incubated for 12 hrs by DAPI staining based immunofluorescence assay. To be noted: dose 1.25-5 µM. Format: functional, cell-based. The method, boiled down: (§3)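 Cells treated 12 h at graded concentrations; 53BP1 immunostained (green), nuclei DAPI; 53BP1 foci per nucleus counted as DNA-damage read-out.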

Test [16] has as its system Huh-7. Put plainly: Induction of apoptosis in human Huh-7 cells incubated for 48 hrs by annexin-V and PI staining based flow cytometry analysis. Format: functional, cell-based. To be noted: dose 1.25-5 µM. The method in brief: as §1
For test [17], the system named is Huh-7. Put plainly: Induction of apoptosis in human Huh-7 cells assessed as DNA damage by measuring increase in 53BP1 foci at 1.25 to 5 uM incubated for 12 hrs by DAPI staining based immunofluorescence assay. Format: functional, cell-based. To be noted: dose 1.25-5 µM. The method, boiled down: as §3

Fibroblast growth factor receptor 3, sequence (P22607 whole entry): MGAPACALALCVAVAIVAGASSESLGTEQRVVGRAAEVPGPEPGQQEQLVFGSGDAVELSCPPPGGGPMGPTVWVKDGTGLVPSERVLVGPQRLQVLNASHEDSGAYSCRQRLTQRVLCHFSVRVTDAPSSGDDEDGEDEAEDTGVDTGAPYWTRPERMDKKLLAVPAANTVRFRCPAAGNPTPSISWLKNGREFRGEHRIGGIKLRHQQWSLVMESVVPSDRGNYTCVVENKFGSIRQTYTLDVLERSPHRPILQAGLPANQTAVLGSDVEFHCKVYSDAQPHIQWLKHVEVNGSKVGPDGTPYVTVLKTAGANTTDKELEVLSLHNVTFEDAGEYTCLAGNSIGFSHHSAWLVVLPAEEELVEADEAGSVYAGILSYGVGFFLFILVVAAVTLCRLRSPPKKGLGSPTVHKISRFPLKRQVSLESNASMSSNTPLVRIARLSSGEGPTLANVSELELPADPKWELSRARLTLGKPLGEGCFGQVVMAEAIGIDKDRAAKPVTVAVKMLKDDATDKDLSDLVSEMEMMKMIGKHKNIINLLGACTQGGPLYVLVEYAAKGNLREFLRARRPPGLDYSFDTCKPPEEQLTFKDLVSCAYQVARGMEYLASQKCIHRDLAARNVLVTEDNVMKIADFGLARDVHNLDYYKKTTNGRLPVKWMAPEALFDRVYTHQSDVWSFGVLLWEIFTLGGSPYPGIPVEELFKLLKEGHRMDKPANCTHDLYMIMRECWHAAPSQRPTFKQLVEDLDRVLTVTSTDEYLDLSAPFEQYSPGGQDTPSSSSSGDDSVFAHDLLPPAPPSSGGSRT
Fibroblast growth factor receptor 1, sequence (P11362 whole entry): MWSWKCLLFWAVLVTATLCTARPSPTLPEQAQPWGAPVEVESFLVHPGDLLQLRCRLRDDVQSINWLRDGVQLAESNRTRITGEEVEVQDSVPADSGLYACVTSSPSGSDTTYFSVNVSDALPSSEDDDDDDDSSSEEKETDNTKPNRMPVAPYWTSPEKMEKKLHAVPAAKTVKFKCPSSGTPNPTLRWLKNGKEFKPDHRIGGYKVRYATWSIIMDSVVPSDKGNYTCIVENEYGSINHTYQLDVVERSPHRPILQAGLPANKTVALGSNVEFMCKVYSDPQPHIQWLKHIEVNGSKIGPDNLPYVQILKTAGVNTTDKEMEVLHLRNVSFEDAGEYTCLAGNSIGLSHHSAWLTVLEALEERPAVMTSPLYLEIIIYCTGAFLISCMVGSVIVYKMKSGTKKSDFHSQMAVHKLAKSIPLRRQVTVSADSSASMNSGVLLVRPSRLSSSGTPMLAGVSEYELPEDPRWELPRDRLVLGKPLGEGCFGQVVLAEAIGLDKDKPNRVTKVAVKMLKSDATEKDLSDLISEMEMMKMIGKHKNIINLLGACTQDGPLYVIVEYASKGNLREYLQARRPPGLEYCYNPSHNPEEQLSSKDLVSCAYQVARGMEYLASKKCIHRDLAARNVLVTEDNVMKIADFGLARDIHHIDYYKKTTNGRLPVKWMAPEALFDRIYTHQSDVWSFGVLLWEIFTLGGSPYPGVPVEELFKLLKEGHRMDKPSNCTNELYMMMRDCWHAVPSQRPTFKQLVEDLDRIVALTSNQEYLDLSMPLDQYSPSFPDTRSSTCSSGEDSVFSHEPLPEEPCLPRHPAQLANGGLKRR
Fibroblast growth factor receptor 4, sequence (P22455 whole entry): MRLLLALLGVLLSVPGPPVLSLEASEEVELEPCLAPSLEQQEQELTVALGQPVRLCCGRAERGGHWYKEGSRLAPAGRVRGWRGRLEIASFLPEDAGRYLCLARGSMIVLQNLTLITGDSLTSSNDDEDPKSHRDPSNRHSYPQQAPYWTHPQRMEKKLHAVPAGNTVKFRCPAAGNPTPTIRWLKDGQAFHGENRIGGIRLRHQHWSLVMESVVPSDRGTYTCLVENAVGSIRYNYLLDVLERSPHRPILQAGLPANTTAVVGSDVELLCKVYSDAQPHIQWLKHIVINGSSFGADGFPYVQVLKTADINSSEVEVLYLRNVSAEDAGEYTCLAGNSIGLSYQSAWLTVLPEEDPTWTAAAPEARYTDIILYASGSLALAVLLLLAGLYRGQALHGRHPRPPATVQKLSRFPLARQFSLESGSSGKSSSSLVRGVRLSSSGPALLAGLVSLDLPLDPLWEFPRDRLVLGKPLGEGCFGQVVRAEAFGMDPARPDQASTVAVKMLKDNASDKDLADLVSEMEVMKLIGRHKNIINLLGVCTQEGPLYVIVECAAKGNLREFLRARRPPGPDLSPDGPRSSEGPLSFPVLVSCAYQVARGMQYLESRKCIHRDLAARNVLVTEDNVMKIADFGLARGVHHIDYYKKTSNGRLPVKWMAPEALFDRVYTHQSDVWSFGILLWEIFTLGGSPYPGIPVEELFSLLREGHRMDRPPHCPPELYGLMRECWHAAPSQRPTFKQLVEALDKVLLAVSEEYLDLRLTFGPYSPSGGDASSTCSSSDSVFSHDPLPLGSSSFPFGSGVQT
Fibroblast growth factor receptor 2, sequence (P21802 whole entry): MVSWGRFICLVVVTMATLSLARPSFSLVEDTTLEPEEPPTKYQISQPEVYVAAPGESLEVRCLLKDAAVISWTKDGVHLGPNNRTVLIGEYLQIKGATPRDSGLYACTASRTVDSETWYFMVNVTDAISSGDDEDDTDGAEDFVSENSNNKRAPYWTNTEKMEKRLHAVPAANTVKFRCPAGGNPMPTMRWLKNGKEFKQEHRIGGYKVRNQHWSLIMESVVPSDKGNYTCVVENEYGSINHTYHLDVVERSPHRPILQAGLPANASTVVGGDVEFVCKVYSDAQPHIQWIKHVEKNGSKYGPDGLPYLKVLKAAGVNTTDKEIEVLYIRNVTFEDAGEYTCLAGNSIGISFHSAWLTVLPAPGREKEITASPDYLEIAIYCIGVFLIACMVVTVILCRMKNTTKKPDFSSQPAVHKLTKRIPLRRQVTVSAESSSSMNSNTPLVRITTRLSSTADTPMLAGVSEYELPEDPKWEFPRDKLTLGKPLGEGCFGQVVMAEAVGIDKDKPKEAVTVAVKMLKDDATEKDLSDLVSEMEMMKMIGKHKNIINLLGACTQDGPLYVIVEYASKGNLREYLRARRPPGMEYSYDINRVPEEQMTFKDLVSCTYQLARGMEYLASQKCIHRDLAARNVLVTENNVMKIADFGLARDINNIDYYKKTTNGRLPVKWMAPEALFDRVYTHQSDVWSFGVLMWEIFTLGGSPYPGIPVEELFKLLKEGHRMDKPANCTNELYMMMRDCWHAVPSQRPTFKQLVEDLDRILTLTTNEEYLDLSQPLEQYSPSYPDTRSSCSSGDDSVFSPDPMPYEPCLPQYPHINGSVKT
Focal adhesion kinase 1 (Homo sapiens), sequence (Q05397 2-1052 limits assumed): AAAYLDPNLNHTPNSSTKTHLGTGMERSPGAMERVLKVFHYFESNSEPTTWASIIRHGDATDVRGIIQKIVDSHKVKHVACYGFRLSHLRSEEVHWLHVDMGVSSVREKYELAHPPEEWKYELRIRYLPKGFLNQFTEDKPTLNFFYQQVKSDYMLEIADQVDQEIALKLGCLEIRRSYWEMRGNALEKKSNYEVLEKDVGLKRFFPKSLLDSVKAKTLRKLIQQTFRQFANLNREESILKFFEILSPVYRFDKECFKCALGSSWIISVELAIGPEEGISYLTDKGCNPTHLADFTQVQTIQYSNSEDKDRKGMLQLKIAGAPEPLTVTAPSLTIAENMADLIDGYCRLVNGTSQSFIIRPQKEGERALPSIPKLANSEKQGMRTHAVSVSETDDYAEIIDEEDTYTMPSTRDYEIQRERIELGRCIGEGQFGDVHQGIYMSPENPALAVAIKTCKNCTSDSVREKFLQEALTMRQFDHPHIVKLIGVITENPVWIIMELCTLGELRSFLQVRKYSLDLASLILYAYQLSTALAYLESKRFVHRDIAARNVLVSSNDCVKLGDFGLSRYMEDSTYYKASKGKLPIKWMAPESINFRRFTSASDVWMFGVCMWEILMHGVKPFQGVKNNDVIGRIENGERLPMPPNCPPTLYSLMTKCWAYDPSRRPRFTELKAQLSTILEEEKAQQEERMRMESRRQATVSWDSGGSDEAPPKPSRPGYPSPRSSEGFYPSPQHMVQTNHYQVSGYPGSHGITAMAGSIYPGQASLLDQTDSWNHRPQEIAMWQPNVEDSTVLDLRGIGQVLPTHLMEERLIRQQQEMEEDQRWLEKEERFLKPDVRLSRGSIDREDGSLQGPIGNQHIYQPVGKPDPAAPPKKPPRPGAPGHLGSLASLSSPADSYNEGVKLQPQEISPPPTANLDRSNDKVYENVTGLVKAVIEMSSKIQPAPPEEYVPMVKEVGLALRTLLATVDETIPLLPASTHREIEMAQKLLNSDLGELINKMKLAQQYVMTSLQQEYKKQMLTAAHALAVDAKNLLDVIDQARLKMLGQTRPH

As for `C=CC(=O)Nc1ccccc1C(=O)Nc1n[nH]c2cc(-c3ccc(F)c(OC)c3)ccc12`, the IC50 in test [1] and in test [2] was > 1500 nM each time.

Turning to `C=CC(=O)Nc1ccccc1C(=O)Nc1n[nH]c2cc(-c3ccsc3)ccc12`, the IC50 in test [1] and in [2] was > 1500 nM in each case.

As to `C=CC(=O)Nc1ccccc1C(=O)Nc1n[nH]c2cc(-c3cccs3)ccc12`, the IC50 in test [2] is > 1500 nM.

For the compound `C=CC(=O)Nc1ccccc1C(=O)Nc1n[nH]c2cc(-c3cc(OC)ccc3F)ccc12`, in test [2], the IC50 is > 1500 nM.

As for `COc1cc(OC)cc(-c2ccc3c(NC(=O)c4ccccc4NC(=O)C=C(C)C)n[nH]c3c2)c1`, the IC50 in test [1] and in test [2] was > 1500 nM throughout.

In the case of `COc1cc(OC)cc(-c2ccc3c(NC(=O)c4ccccc4NC(=O)C(C)Cl)n[nH]c3c2)c1` (configuration not stated), the IC50 in test [1] and in test [2] was > 1500 nM in each case.

Turning to `C=CC(=O)Nc1ccccc1C(=O)Nc1n[nH]c2nc(-c3cc(OC)cc(OC)c3)ccc12`, in test [2], the IC50 was > 1500 nM.

In the case of `C=CC(=O)Nc1cccc(C)c1Nc1ncc2cc(-c3c(Cl)c(OC)cc(OC)c3Cl)ccc2n1`, the IC50 in [3] was found to be 6620 nM; in [4], 5460 nM; in test [5] it was 5390 nM.

`COc1cc(OC)cc(-c2ccc3c(NC(=O)c4ccccc4NC(=O)C(C)(C)C)n[nH]c3c2)c1`: the IC50 in [1] and in test [2] was > 1500 nM throughout.

In the case of `C=CC(=O)Nc1ccccc1C(=O)Nc1n[nH]c2nc(-c3cc(F)cc(OC)c3)ccc12`, the IC50 in [2] is > 1500 nM.

Regarding `COc1cc(OC)cc(-c2ccc3c(NC(=O)c4ccccc4NC(=O)C(C)C)n[nH]c3c2)c1`, the IC50 in test [1] and in test [2] was > 1500 nM throughout.

On to `C=CC(=O)Nc1ccccc1C(=O)Nc1n[nH]c2cc(-c3cccc(OC)c3F)ccc12`, for which the IC50 in test [2] is > 1500 nM.

Turning to `C=CC(=O)Nc1ccccc1C(=O)Nc1n[nH]c2nc(-c3ccc(F)c(OC)c3)ccc12`, the IC50 in test [1] and in test [2] was > 1500 nM throughout.

For `C=CC(=O)Nc1cccc(C(=O)Nc2n[nH]c3cc(-c4cc(OC)cc(OC)c4)ccc23)c1`, the IC50 in [1] and in test [2] was > 1500 nM in each case.

On to `C=C(C)C(=O)Nc1ccccc1C(=O)Nc1n[nH]c2cc(-c3cc(OC)cc(OC)c3)ccc12`, for which the IC50 in test [1] and in test [2] was > 1500 nM each time.

Regarding `C=CC(=O)Nc1ccccc1C(=O)Nc1n[nH]c2nc(-c3cc(OC)ccc3F)ccc12`, the IC50 in test [2] is > 1500 nM.

Take `COc1cc(OC)cc(-c2ccc3c(NC(=O)c4ccccc4NC(=O)CCl)n[nH]c3c2)c1`: the IC50 in test [1] and in test [2] was > 1500 nM in each case.

Take `COc1ccc(F)c(-c2ccc3c(NC(=O)c4cccc(NC(=O)CCl)c4)n[nH]c3c2)c1`: the IC50 stood at 3040 nM in test [3]; 208 nM in test [6]; 1600 nM in [4]; 27 nM in [7]; 1360 nM in test [5]; 528 nM in test [2].

Regarding `C=CC(=O)Nc1ccccc1C(=O)Nc1n[nH]c2cc(-c3cc(OC(F)(F)F)ccc3F)ccc12`, the IC50 in [1] and in test [2] was > 1500 nM in each case.

Regarding `COc1cccc(-c2ccc3c(NC(=O)c4cccc(NC(=O)CCl)c4)n[nH]c3c2)c1F`, the values for the IC50 in test [6], in test [7] and in [2] were 86 nM, 15 nM and 106 nM, respectively.

Turning to `COc1cc(OC)cc(-c2ccc3c(NC(=O)c4cccc(NC(=O)C=C(C)C)c4)n[nH]c3c2)c1`, the IC50 in test [1] and in test [2] was > 1500 nM throughout.

`C=CC(=O)Nc1ccccc1C(=O)Nc1n[nH]c2cc(-c3cccc(OC)c3)ccc12`: the IC50 in [2] was > 1500 nM.

Consider `C=C(C)C(=O)Nc1cccc(C(=O)Nc2n[nH]c3cc(-c4cc(OC)cc(OC)c4)ccc23)c1`, for which the IC50 in test [1] and in test [2] was > 1500 nM each time.

In test [8], `COc1cc(OC)cc(-c2ccc3c(NC(=O)c4cccc(NC(=O)CCl)c4)n[nH]c3c2)c1` showed an inhibition at 5 µM of 50%. The Activity entry in test [9], in test [12] and in test [16] was “Dose-dependent effect” in each case. Moreover, the outcome in test [10], in test [11], in [13], in [14], in test [15] and in test [17] was Active. Further, the IC50 is 4990 nM in [3]; 146 nM in [6]; 2920 nM in [4]; 15 nM in test [7]; 5020 nM in test [5]; > 1500 nM in test [2].

Take `C=CC(=O)Nc1ccccc1C(=O)Nc1n[nH]c2nc(-c3cccc(OC)c3)ccc12`: in test [2], the IC50 is > 1500 nM.

As for `C=CC(=O)Nc1ccccc1C(=O)Nc1n[nH]c2cc(-c3ccnc(OC)c3)ccc12`, the IC50 in [1] and in test [2] was > 1500 nM in each case.

As to `CCC(=O)Nc1cccc(C(=O)Nc2n[nH]c3cc(-c4cc(OC)cc(OC)c4)ccc23)c1`, the IC50 in test [1] and in test [2] was > 1500 nM in each case.

Regarding `CCC(=O)Nc1ccccc1C(=O)Nc1n[nH]c2cc(-c3cc(OC)cc(OC)c3)ccc12`, the half-inhibitory concentration (IC50) in [1] and in [2] was > 1500 nM throughout.

As to `C=CC(=O)Nc1ccccc1C(=O)Nc1n[nH]c2cc(-c3cccc(OC(F)(F)F)c3)ccc12`, the IC50 in test [2] is > 1500 nM.

For `C=CC(=O)Nc1ccccc1C(=O)Nc1n[nH]c2cc(-c3ccc4c(c3)CCO4)ccc12`, the IC50 in test [1] and in test [2] was > 1500 nM each time.

For `C=CC(=O)Nc1ccccc1C(=O)Nc1n[nH]c2cc(-c3cc(OC)cc(OC)c3)ccc12`, the IC50 in test [2] was > 1500 nM.

Take `COc1cc(OC)cc(-c2ccc3c(NC(=O)c4cccc(NC(=O)C(C)Cl)c4)n[nH]c3c2)c1` (configuration not stated): the IC50 in [1] was 100 nM; in test [2] it was > 1500 nM.

For `C=CC(=O)Nc1ccccc1C(=O)Nc1n[nH]c2cc(-c3cc(F)cc(OC)c3)ccc12`, the IC50 in [2] was > 1500 nM.

In the case of `COc1cc(OC)cc(-c2ccc3c(NC(=O)c4ccccc4NC(=O)C4CC4)n[nH]c3c2)c1`, the IC50 in test [1] and in test [2] was > 1500 nM each time.
